Results published in ChEMBL document CHEMBL1142616, “New diketopiperazine alkaloids from Penicillium fellutanum” (J Nat Prod, 2000).
Active and inactive are the calls of the source.

How the values were obtained:
Format in all cases: functional, cell-based
[1] = system: K562; assay: Cytotoxicity against human K562 cells after 72 hrs
In short: (§1)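 Cells were exposed for 72 h of cultivation; L-929 mouse fibroblasts and HeLa human cells grown adherent, K-562 human leukemia cells grown nonadherent. Result given as IC50 in µg/mL.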

[2] = system: HeLa; assay: Cytotoxicity against human HeLa cells after 72 hrs; in short: as §1
[3] = system: L929; assay: Cytotoxicity against mouse L929 cells after 72 hrs; in short: as §1

Measured: Activity

C=CC(C)(C)c1[nH]c2ccccc2c1C[C@@H]1NC(=O)[C@H](Cc2c[nH]c3ccccc23)NC1=O
inactive: all assays above

C=CC(C)(C)c1[nH]c2ccccc2c1C[C@@H]1NC(=O)[C@H](Cc2c(C(C)(C)C=C)[nH]c3ccccc23)NC1=O
inactive: all assays above

O=C1N[C@@H](Cc2c[nH]c3ccccc23)C(=O)N[C@H]1Cc1c[nH]c2ccccc12
inactive: all assays above
